According to ChEMBL document CHEMBL1121719, “1-Oxacephalosporins: enhancement of beta-lactam reactivity and antibacterial activity” (1981):
Values after ≈ are worked out from the molar mass of the structure shown.

Legend:
[1] = tested on: Beta-lactamase (Proteus vulgaris); assay: Hydrolysis rate by the beta-lactamase from Proteus vulgaris 31 relative to cephaloridine.
[2] = molecular target: Beta-lactamase TEM (Escherichia coli) (UniProt P62593); assay: Hydrolysis rate by the beta-lactamase from Escherichia coli W3110 RTEM relative to cephaloridine.
Beta-lactamase TEM (Escherichia coli), sequence (P62593 whole entry): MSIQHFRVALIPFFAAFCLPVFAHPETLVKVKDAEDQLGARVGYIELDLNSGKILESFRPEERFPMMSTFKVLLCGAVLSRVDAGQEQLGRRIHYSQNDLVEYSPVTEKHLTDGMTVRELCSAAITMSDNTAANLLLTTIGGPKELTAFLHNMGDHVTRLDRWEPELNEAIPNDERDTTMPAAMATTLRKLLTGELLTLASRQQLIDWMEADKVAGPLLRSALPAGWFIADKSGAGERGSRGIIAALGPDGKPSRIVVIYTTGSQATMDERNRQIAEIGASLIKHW
Summary of the method: (§1)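 Constitutive producers were grown statically in nutrient phosphate broth at 37 °C for 16 h, then sonicated. Enzyme was partially purified on DEAE-Sephadex A-25 (phosphate gradient, 0.01 M pH 8.0 to 0.5 M pH 6.2). Assay conditions: 0.1 M potassium phosphate pH 7.0, 30 °C, 0.001% gelatin in enzyme diluent, 100 μM final substrate. Hydrolysis rate was taken from the slope of UV absorbance decrease, with cephaloridine set to 100.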

[3] = tested on: Escherichia coli; assay: Inhibitory concentration of compound was tested against gram negative Escherichia coli NIH JC-2.; type: functional
Summary of the method: (§2)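 MIC by agar dilution on sensitivity test agar with serial twofold antibiotic dilutions. The inoculum was an overnight tryptose broth culture diluted to about 10⁶ cells/mL. Plates were incubated at 37 °C for 18-20 h. MIC was the lowest concentration inhibiting visible growth.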

[4] = tested on: Klebsiella pneumoniae; assay: (§3) Inhibitory concentration of compound was tested against gram negative Klebsiella sp 363.; type: functional
Summary of the method: as §2

[5] = molecular target: Beta-lactamase (Escherichia coli K-12) (UniProt P00811); assay: Hydrolysis rate by the beta-lactamase from Escherichia coli 6 relative to cephaloridine.
Beta-lactamase (Escherichia coli K-12), sequence (P00811 whole entry): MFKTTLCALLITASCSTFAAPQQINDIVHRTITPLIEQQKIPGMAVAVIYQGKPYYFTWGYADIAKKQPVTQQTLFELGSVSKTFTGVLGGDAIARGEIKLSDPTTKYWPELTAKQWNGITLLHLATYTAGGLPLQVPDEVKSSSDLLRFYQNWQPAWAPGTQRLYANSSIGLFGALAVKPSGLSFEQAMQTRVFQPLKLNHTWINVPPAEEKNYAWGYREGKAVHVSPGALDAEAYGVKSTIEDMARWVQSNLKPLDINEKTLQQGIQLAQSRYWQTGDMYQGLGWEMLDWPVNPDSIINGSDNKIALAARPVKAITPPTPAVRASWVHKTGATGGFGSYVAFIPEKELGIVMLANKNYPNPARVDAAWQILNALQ
Summary of the method: (§4)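 Cells were grown statically in nutrient phosphate broth for 16 h at 37 °C and disrupted ultrasonically. β-lactamase was partially purified on CM-Sephadex C-50. Substrate (100 μM final) was hydrolysed in 0.1 M potassium phosphate pH 7.0 at 30 °C, with the enzyme diluted in buffer containing 0.001% gelatin. Rate came from the slope of UV optical density decrease and was expressed relative to cephaloridine = 100.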

[6] = tested on: Escherichia coli; assay: Inhibitory concentration of compound was tested against gram negative Escherichia coli H organism.; type: functional
Summary of the method: as §2

[7] = tested on: Klebsiella pneumoniae; assay: Inhibitory concentration of compound was tested against gram negative Klebsiella pneumoniae.; type: functional
Summary of the method: as §2

[8] = tested on: Proteus mirabilis; assay: Inhibitory concentration of compound was tested against gram negative Proteus mirabilis PR-4.; type: functional
Summary of the method: as §2

[9] = molecular target: T1, Beta-lactamase (Klebsiella oxytoca) (UniProt Q8RT60); assay: Hydrolysis rate by beta-lactamase of Klebsiella sp. 363 relative to cephaloridine (100)
T1 sequence (whole entry): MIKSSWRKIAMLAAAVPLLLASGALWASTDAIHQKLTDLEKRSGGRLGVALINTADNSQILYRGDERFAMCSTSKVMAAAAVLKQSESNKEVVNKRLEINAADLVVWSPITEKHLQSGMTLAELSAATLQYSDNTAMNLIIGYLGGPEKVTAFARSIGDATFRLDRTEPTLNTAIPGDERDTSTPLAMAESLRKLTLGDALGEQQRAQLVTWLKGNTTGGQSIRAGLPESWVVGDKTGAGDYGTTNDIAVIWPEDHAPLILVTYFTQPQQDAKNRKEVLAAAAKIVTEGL
Summary of the method: as §1

[10] = tested on: Escherichia coli; assay: Inhibitory concentration of compound was tested against gram negative Escherichia coli 73.; type: functional
Summary of the method: as §2

[11] = molecular target: Beta-lactamase (Escherichia coli K-12) (UniProt P00811); assay: Hydrolysis rate by the beta-lactamase from Escherichia coli 6 relative to cephaloridine (100);c= Hydrolysis was not detected
Summary of the method: as §4

[12] = molecular target: Beta-lactamase (Enterobacter cloacae) (UniProt P05364); assay: Hydrolysis rate by the beta-lactamase from Enterobacter cloacae 214 relative to cephaloridine (100);c= Hydrolysis was not detected
Beta-lactamase (Enterobacter cloacae) (UniProt P05364), sequence (P05364 21-381 limits assumed): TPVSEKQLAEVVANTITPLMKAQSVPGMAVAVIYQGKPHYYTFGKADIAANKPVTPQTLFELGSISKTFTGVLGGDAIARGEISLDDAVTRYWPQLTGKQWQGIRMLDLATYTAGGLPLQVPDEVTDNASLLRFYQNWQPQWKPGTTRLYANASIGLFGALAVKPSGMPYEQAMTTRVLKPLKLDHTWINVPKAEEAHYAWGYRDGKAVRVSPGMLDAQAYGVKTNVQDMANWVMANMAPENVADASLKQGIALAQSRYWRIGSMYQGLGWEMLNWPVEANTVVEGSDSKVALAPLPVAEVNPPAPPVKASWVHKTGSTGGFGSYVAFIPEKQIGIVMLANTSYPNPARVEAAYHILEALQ
Summary of the method: as §4

[13] = tested on: Beta-lactamase (Klebsiella sp.); assay: Hydrolysis rate by the beta-lactamase from Klebsiella sp. 363 relative to cephaloridine (100)
[14] = tested on: Beta-lactamase (Enterobacter cloacae); assay: Hydrolysis rate by the beta-lactamase from Enterobacter cloacae 214 relative to cephaloridine (100)
[15] = tested on: Beta-lactamase (Proteus vulgaris); assay: Hydrolysis rate by the beta-lactamase from Proteus vulgaris 31 relative to cephaloridine (100)
[16] = tested on: Klebsiella; assay: as §3; type: functional
Summary of the method: as §2

[17] = tested on: Escherichia coli; assay: Inhibitory concentration of compound was tested against gram negative Escherichia coli H organism; type: functional
Summary of the method: as §2

[18] = tested on: Proteus mirabilis; assay: Inhibitory concentration of compound was tested against gram negative Proteus mirabilis PR-4.
[19] = tested on: Escherichia coli; assay: Inhibitory concentration of compound was tested against gram negative Escherichia coli NIH JC-2; type: functional
Summary of the method: as §2

[20] = tested on: Klebsiella pneumoniae; assay: Inhibitory concentration of compound was tested against gram negative Klebsiella pneumoniae
[21] = molecular target: Beta-lactamase (Enterobacter cloacae) (UniProt P05364); assay: Hydrolysis rate by the beta-lactamase from Enterobacter cloacae 214 relative to cephaloridine (100); c= Hydrolysis was not detected
Summary of the method: as §4

[22] = molecular target: Beta-lactamase (Escherichia coli K-12) (UniProt P00811); assay: Hydrolysis rate by the beta-lactamase from Escherichia coli 6 relative to cephaloridine (100); c= Hydrolysis was not detected
Summary of the method: as §4

Row | SMILES | Relative hydrolysis rate [1] | Relative hydrolysis rate [2] | MIC [3] | MIC [4] | Relative hydrolysis rate [5] | MIC [6] | MIC [7] | MIC [8] | Relative hydrolysis rate [9] | MIC [10] | further results
1 | Cn1nnnc1SCC1=C(C(=O)O)N2C(=O)C(NC(=O)Cc3ccc(O)cc3)C2SC1 (configuration not stated) | 410 | 39 | 3.13 µg/mL (≈ 6.77 µM) | 100 µg/mL (≈ 216 µM) | 360 | 0.78 µg/mL (≈ 1.69 µM) | 1.56 µg/mL (≈ 3.37 µM) | 1.56 µg/mL (≈ 3.37 µM) | 120 | 25 µg/mL (≈ 54.1 µM) | 
2 | Cn1nnnc1SCC1=C(C(=O)O)N2C(=O)C(NC(=O)/C(=N\O)c3ccc(NS(C)(=O)=O)cc3)C2OC1 (configuration not stated) | 330 | 290 | 0.78 µg/mL (≈ 1.41 µM) | > 100 µg/mL | 5.5 | 0.78 µg/mL (≈ 1.41 µM) | 0.78 µg/mL (≈ 1.41 µM) | 1.56 µg/mL (≈ 2.82 µM) | 350 | > 100 µg/mL | 
3 | Cn1nnnc1SCC1=C(C(=O)O)N2C(=O)C(NC(=O)C(C(=O)O)c3ccc(O)cc3)C2SC1 (configuration not stated) | 20 | 0.96 | 3.13 µg/mL (≈ 6.18 µM) | 50 µg/mL (≈ 98.7 µM) |  | 3.13 µg/mL (≈ 6.18 µM) | 3.13 µg/mL (≈ 6.18 µM) | 3.13 µg/mL (≈ 6.18 µM) | 6.3 | 50 µg/mL (≈ 98.7 µM) | Relative hydrolysis rate [11]: Hydrolysis not detected; Relative hydrolysis rate [12]: Hydrolysis not detected
4 | CC1=C(C(=O)O)N2C(=O)C(NC(=O)C(N)c3ccccc3)C2OC1 (configuration not stated) |  | 12 |  |  | 260 |  |  |  |  |  | Relative hydrolysis rate [13]: 9.6; Relative hydrolysis rate [14]: 95; Relative hydrolysis rate [15]: 330
5 | Cn1nnnc1SCC1=C(C(=O)O)N2C(=O)C(NC(=O)Cc3csc(N)n3)C2SC1 (configuration not stated) | 250 | 17 | 0.1 µg/mL (≈ 0.213 µM) | 6.25 µg/mL (≈ 13.3 µM) | 120 | 0.05 µg/mL (≈ 0.107 µM) | 0.1 µg/mL (≈ 0.213 µM) | 0.1 µg/mL (≈ 0.213 µM) | 4.1 | 1.56 µg/mL (≈ 3.33 µM) | 
6 | Cn1nnnc1SCC1=C(C(=O)O)N2C(=O)C(NC(=O)Cc3csc(N)n3)C2OC1 (configuration not stated) | 770 | 350 | 0.2 µg/mL (≈ 0.442 µM) | > 100 µg/mL | 360 | 0.1 µg/mL (≈ 0.221 µM) | 0.2 µg/mL (≈ 0.442 µM) | 0.2 µg/mL (≈ 0.442 µM) | 240 | > 100 µg/mL | 
7 | Cn1nnnc1SCC1=C(C(=O)O)N2C(=O)C(NC(=O)Cc3ccc(O)cc3)C2OC1 (configuration not stated) | 710 | 560 | 0.78 µg/mL (≈ 1.75 µM) | > 100 µg/mL | 1200 | 0.39 µg/mL (≈ 0.874 µM) | 0.78 µg/mL (≈ 1.75 µM) | 0.39 µg/mL (≈ 0.874 µM) | 630 | > 100 µg/mL | 
8 | CC1=C(C(=O)O)N2C(=O)C(NC(=O)CSC(F)(F)F)C2SC1 (configuration not stated) | 160 | 1.5 |  |  | 750 |  |  |  |  | > 100 µg/mL | MIC [16]: > 100 µg/mL; MIC [17]: 25 µg/mL (≈ 70.2 µM); Relative hydrolysis rate [13]: 6.2; MIC [18]: 50 µg/mL (≈ 140 µM); MIC [19]: 50 µg/mL (≈ 140 µM); MIC [20]: 50 µg/mL (≈ 140 µM)
9 | CCN1CCN(C(=O)NC(C(=O)NC2C(=O)N3C(C(=O)O)=C(CSc4nnnn4C)COC23)c2ccc(OC(N)=O)cc2)C(=O)C1=O (configuration not stated) | 34 | 110 | ≤ 0.013 µg/mL | 12.5 µg/mL (≈ 18.6 µM) | 10 | ≤ 0.013 µg/mL | ≤ 0.013 µg/mL | 0.2 µg/mL (≈ 0.297 µM) | 0.69 | 12.5 µg/mL (≈ 18.6 µM) | 
10 | Cn1nnnc1SCC1=C(C(=O)O)N2C(=O)C(NC(=O)C(C(=O)O)c3ccc(O)cc3)C2OC1 (configuration not stated) | 86 | 19 | 0.2 µg/mL (≈ 0.408 µM) | 100 µg/mL (≈ 204 µM) |  | 0.2 µg/mL (≈ 0.408 µM) | 0.2 µg/mL (≈ 0.408 µM) | 0.39 µg/mL (≈ 0.795 µM) | 80 | 50 µg/mL (≈ 102 µM) | Relative hydrolysis rate [21]: Hydrolysis not detected; Relative hydrolysis rate [22]: Hydrolysis not detected
11 | CCN1CCN(C(=O)NC(C(=O)NC2C(=O)N3C(C(=O)O)=C(CSc4nnnn4C)CSC23)c2ccc(OC(N)=O)cc2)C(=O)C1=O (configuration not stated) | 16 | 59 | 0.1 µg/mL (≈ 0.145 µM) | > 100 µg/mL | 5.1 | ≤ 0.013 µg/mL | 0.05 µg/mL (≈ 0.0726 µM) | 1.56 µg/mL (≈ 2.27 µM) | 3.1 | 12.5 µg/mL (≈ 18.2 µM) | 
12 | CC1=C(C(=O)O)N2C(=O)C(NC(=O)CSC(F)(F)F)C2OC1 (configuration not stated) | 500 | 18 | 6.25 µg/mL (≈ 18.4 µM) | > 100 µg/mL | 910 | 3.13 µg/mL (≈ 9.2 µM) | 6.25 µg/mL (≈ 18.4 µM) | 25 µg/mL (≈ 73.5 µM) | 100 | 100 µg/mL (≈ 294 µM) | 
13 | Cn1nnnc1SCC1=C(C(=O)O)N2C(=O)C(NC(=O)C(O)c3ccccc3)C2OC1 (configuration not stated) | 300 | 370 | 0.05 µg/mL (≈ 0.112 µM) | 100 µg/mL (≈ 224 µM) | 39 | 0.05 µg/mL (≈ 0.112 µM) | 0.05 µg/mL (≈ 0.112 µM) | 0.1 µg/mL (≈ 0.224 µM) | 360 | > 100 µg/mL | 
14 | Cc1nnc(SCC2=C(C(=O)O)N3C(=O)C(NC(=O)Cn4cnnn4)C3SC2)s1 (configuration not stated) |  |  | 1.56 µg/mL (≈ 3.43 µM) |  |  | 1.56 µg/mL (≈ 3.43 µM) |  |  |  | 25 µg/mL (≈ 55 µM) | MIC [16]: > 100 µg/mL
15 | CC1=C(C(=O)O)N2C(=O)[C@@H](NC(=O)[C@H](N)c3ccccc3)[C@H]2SC1 |  | 0.75 |  |  | 57 |  |  |  |  |  | 
16 | Cc1nnc(SCC2=C(C(=O)O)N3C(=O)C(NC(=O)Cn4cnnn4)C3OC2)s1 (configuration not stated) | 1200 | 620 | 0.78 µg/mL (≈ 1.78 µM) | > 100 µg/mL | 150 | 0.78 µg/mL (≈ 1.78 µM) | 1.56 µg/mL (≈ 3.56 µM) | 1.56 µg/mL (≈ 3.56 µM) | 380 | > 100 µg/mL | 
17 | Cn1nnnc1SCC1=C(C(=O)O)N2C(=O)C(NC(=O)/C(=N\O)c3ccc(NS(C)(=O)=O)cc3)C2SC1 (configuration not stated) | 170 | 34 | 0.78 µg/mL (≈ 1.37 µM) | > 100 µg/mL | 2.2 | 0.78 µg/mL (≈ 1.37 µM) | 1.56 µg/mL (≈ 2.74 µM) | 6.25 µg/mL (≈ 11 µM) | 35 | 50 µg/mL (≈ 87.9 µM) | 
18 | Cn1nnnc1SCC1=C(C(=O)O)N2C(=O)C(NC(=O)C(O)c3ccccc3)C2SC1 (configuration not stated) |  | 55 | 0.39 µg/mL (≈ 0.843 µM) | > 100 µg/mL | 14 | 0.2 µg/mL (≈ 0.432 µM) | 0.39 µg/mL (≈ 0.843 µM) | 0.78 µg/mL (≈ 1.69 µM) | 130 | 25 µg/mL (≈ 54.1 µM) | 
